According to paper PMC5900333 (ACS Medicinal Chemistry Letters, 2018):

Experiments:
[1] = molecular target: rabbit fast skeletal muscle myofibrils (Oryctolagus cuniculus, UniProt P02586+P02641+P02643); experiment: Fast skeletal myofibril ATPase assay; assay type: biochemical; details: 14 vs 13; 25 vs bromo 14
Method in brief: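 Rabbit fast skeletal muscle myofibrils; the read-out is the rate of ATP hydrolysis. The assay runs at a calcium level of 25% of that giving a maximal response in control preparations. AC40 is the test compound concentration that raises myofibril ATPase activity by 40%. Experiments were run in duplicate, and the fold potency change is taken from the AC40 values.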

Rat pharmacokinetics = details: both, Sprague-Dawley, in vivo, iv
Microsomal turnover, rat = assay type: in vitro ADME
[2] = Microsomal turnover, human; assay type: in vitro ADME
Mouse pharmacokinetics = details: in vivo, iv, 1 mg/kg
CYP1A2 = molecular target: T1, CYP1A2 (Homo sapiens, UniProt P05177); experiment: Cytochrome P450 inhibition and time-dependent inhibition; assay type: in vitro ADME; details: liver microsomes, probe phenacetin
T1 sequence (P05177 1-516): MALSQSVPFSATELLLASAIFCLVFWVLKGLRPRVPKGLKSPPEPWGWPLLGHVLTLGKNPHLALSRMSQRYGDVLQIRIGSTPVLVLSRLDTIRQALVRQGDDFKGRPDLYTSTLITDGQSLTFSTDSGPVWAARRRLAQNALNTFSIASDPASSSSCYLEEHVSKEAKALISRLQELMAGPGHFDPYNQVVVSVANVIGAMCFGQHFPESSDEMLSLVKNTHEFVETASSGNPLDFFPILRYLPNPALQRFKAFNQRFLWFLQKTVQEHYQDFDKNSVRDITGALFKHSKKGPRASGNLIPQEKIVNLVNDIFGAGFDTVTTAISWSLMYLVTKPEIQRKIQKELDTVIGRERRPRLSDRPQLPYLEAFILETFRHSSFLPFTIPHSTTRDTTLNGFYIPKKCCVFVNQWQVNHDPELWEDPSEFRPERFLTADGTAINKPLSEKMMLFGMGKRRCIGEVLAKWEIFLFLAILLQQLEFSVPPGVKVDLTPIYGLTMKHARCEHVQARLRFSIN

[3] = system: extensor digitorum longus (EDL) muscle; experiment: In situ EDL muscle force; assay type: in vivo; details: rat, systemic infusion, submaximal stimulation rates
[4] = In vivo clearance across nonclinical species vs hepatic blood flow
[5] = ALS patients taking both 25 and Riluzole; cited from earlier work
B6SJL-SOD1^G93A mouse = details: B6SJL-SOD1G93A mice, single dose; cited from earlier work
[6] = system: PT-EAMG (passive transfer experimental autoimmune myasthenia gravis) rat model; details: rats treated with anti-nAchRα antibody; cited from earlier work
tibialis anterior = details: healthy humans, nerve stimulation; cited from earlier work
patients with ALS = details: Phase 3, patients with ALS; ref VITALITY-ALS, NCT02496767; cited from earlier work

rabbit fast skeletal muscle myofibrils, sequence (P02586 2-160 limits assumed): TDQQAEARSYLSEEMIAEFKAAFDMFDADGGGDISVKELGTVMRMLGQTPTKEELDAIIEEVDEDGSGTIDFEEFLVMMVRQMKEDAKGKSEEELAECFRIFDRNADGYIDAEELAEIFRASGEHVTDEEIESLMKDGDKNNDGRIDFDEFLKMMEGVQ
rabbit fast skeletal muscle myofibrils, sequence (P02643 2-182 limits assumed): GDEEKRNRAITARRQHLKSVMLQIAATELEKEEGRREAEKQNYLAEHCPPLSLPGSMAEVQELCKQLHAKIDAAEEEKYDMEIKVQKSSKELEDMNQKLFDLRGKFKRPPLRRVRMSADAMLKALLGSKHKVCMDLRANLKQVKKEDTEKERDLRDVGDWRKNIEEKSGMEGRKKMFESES
rabbit fast skeletal muscle myofibrils, sequence (P02641 2-279 limits assumed): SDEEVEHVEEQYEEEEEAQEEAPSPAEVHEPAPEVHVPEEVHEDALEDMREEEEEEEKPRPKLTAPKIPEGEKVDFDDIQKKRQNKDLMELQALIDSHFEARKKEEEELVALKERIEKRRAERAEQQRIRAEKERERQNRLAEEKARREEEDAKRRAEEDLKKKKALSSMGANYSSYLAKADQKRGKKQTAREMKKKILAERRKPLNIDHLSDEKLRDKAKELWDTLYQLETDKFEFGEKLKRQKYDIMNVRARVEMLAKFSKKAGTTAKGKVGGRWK

fold improvement in biochemical potency over comparator [1]	clearance (Rat pharmacokinetics; 1 mg/kg)	Re (r), ratio of extraction in microsomes (Microsomal turnover, rat)	Re (h), ratio of extraction in microsomes [2]	clearance (Rat pharmacokinetics)	clearance (Mouse pharmacokinetics)	IC50 shift at 30 min (CYP1A2)	in vivo clearance as share of hepatic blood flow [4]	SMILES	in situ EDL muscle force [3]	in situ EDL muscle force ([3]; listed as tirasemtiv)	drug-drug interaction: change of Riluzole concentrations [5]	muscle function and performance in ALS mouse model (B6SJL-SOD1^G93A mouse)	grip strength [6]	force produced by the tibialis anterior (tibialis anterior)	primary end point: change from baseline in slow vital capacity (SVC) at 24 weeks (patients with ALS)
3 fold	19 mL/min/kg	–	–	–	–	–	–	CCC(CC)n1c(=O)[nH]c2ncc(Br)nc21 [Compound 14]	–	–	–	–	–	–	–
–	7.7 mL/min/kg	–	–	–	–	–	–	CCC(CC)n1c(=O)[nH]c2ncc(Cl)nc21 [Compound 21]	–	–	–	–	–	–	–
3 fold	2.6 mL/min/kg	0.26	<0.21	2.6 mL/min/kg	13.9 mL/min/kg	> 3	less than 15 % of hepatic blood flow	C#Cc1cnc2nc(O)n(C(CC)CC)c2n1 [Compound 25, tirasemtiv]	rapid, dose-dependent increases in muscle force at submaximal stimulation rates	concentration-dependent improvement in muscle force production in situ	approximate doubling of Riluzole concentrations	significantly increased submaximal isometric force, forelimb grip strength, grid hang time, and rotarod performance	increased grip strength	increased force produced by the tibialis anterior in a dose-, concentration-, and frequency-dependent manner	did not meet its primary end point
